# Test results reported in ChEMBL document CHEMBL3272316, “Oxime ether derivatives, a new class of nonsteroidal antiinflammatory compounds” (J Med Chem, 1977).
# System: not listed separately
# Experiment: Toxicity in po dosed mouse
# Type: organism-based
# Details: in vivo
# Summary of the method: (§1)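 Mice; LD50 derived by Horn's method. Amine compounds were tested as hydrochloride salts, with one exception given as the free base.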
row,SMILES,LD50
1,C/C(=N\OCC(=O)OCCN(C)C)c1ccc(Cl)cc1 [CLOXIMATE],> 1000 mg/kg

# System: Mus musculus
# Experiment: Neurotoxicity in ip dosed mouse
# Type: toxicity, organism-based
# Details: in vivo
# Summary of the method: (§2)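 Mice were assessed by a modified Irwin observational method.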
row,SMILES,ED50
1,C/C(=N\OCC(=O)OCCN(C)C)c1ccc(Cl)cc1 [CLOXIMATE],> 320 mg/kg

# Species on record: Rattus norvegicus
# Experiment: Toxicity in rat assessed as effects on gastrointestinal mucosa
# Type: organism-based, Intestinal mucosa
# Details: in vivo
row,SMILES,Activity
1,C/C(=N\OCC(=O)OCCN(C)C)c1ccc(Cl)cc1 [CLOXIMATE],Non-toxic

# System: Rattus norvegicus
# Experiment: Antiinflammatory activity in rat assessed as inhibition of carrageenan-induced paw edema at 50 mg/kg, po administered 1 hr prior challenge measured 3 hrs post challenge
# Type: functional
# Details: not given
# Summary of the method: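 Rats of 180-220 g, four per group, were given 50 mg/kg orally in 1% tragacanth vehicle 1 h before intraplantar injection of 0.05 mL of 1% carrageenan. Hind-paw edema was measured 3 h after injection and reported as percent inhibition (Winter method).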
row,SMILES,inhibition in vivo at 50 mg/kg
1,O=C(O)CO/N=C/c1ccccc1Cl,< 20%
2,C/C(=N\OCC(=O)O)c1ccc(C2CCCCC2)c(Cl)c1,< 20%
3,C/C(=N\OCC(=O)O)c1ccc(O)cc1,< 20%
4,C/C(=N\OCC(=O)O)c1ccc(F)c(N)c1,20%
5,C/C(=N\OCC(=O)O)c1ccc(C)cc1,20%
6,O=C(O)CON=C1CCCCC1,< 20%
7,CSc1ccc(/C(C)=N/OCC(=O)O)cc1,< 20%
8,C/C(=C\CCC(=O)O)c1ccc(Cl)cc1,< 20%
9,O=C(O)CO/N=C\c1ccc(Cl)s1,< 20%
10,CC(C)=NOCC(=O)O,20%
11,CN(C)c1ccc(/C=N/OCC(=O)O)cc1,< 20%
12,C/C(=N\OCC(=O)O)c1ccc(Cl)c(C)c1,20%
13,O=C(O)C#Cc1ccc(Cl)cc1,< 20%
14,C/C(=N\OCC(=O)O)c1ccc(N(C)C)cc1,< 20%
15,C/C(=N\OCC(=O)O)c1ccccc1O,< 20%
16,CC(=O)Nc1ccc(/C(C)=N/OCC(=O)O)cc1,< 20%
17,C/C(=N/OCC(=O)O)c1ccc(Cl)s1,< 20%
18,OCCO/N=C\c1ccc(Cl)cc1,< 20%
19,C/C(=N\OCC(N)=O)c1ccc(F)cc1,20%
20,C/C(=N/OCCO)c1ccc(Cl)s1,< 20%
21,C/C(=N\OCC(=O)O)c1ccc(N)cc1,20%
22,O=C(O)CO/N=C/c1ccc([N+](=O)[O-])cc1,< 20%

row,SMILES,inhibition in vivo at 50 mg/kg
1,C/C(=N\OCC(=O)OCCN(C)C)c1ccc(F)cc1,20%
2,CCCCC/C(=N\OCC(=O)O)c1ccc(Cl)cc1,< 20%
3,C/C(=N\OCC(=O)O)c1cccc2ccccc12,20%
4,C/C(=N\OCC(C)O)c1ccc(Cl)cc1 (configuration not stated),< 20%
5,C/C(=N\NCC(=O)O)c1ccc(C2CCCCC2)c(Cl)c1,< 20%
6,C/C(=N\OCC(N)=O)c1ccccc1,< 20%
7,C/C(=N\OCC(=O)O)c1ccc(C#N)cc1,< 20%
8,O=C(O)CO/N=C1\CCc2cc(Cl)ccc21,< 20%
9,C/C(=N\OCC(=O)O)c1c[nH]c2ccccc12,< 20%
10,C/C(=N\OCCCCO)c1ccc(Cl)cc1,< 20%
11,C/C(=N\OCC(=O)O)c1ccccc1,< 20%
12,C/C(=N\OCC(=O)O)c1ccc([N+](=O)[O-])cc1,< 20%
13,CC/C(=N\OCC(=O)O)c1ccc(Cl)cc1,< 20%
14,C/C(=N\OCC(=O)O)c1cccc(Cl)c1,20%
15,C/C(=N\OCC(=O)O)c1ccc(C(C)(C)C)cc1,< 20%
16,O=C(O)CO/N=C/c1cccc2ccccc12,< 20%
17,C/C(=N\OCC(=O)O)c1ccccc1C(=O)O,< 20%
18,C/C(=N\OCC(=O)O)c1ccc(S(C)(=O)=O)cc1,20%
19,COc1ccc(/C(C)=N/OCC(=O)O)cc1,< 20%
20,C/C(=N\OCC(=O)O)c1ccc(C2CC2)cc1,< 20%
21,C/C(=N\OCC(=O)O)c1ccc(CC2CCCCC2)cc1,< 20%
22,C/C(=N\OCC(=O)O)c1ccccc1Cl,< 20%

# System: not listed separately
# Experiment: Toxicity in ip dosed mouse
# Type: organism-based
# Details: in vivo
# Summary of the method: as §1
row,SMILES,LD50
1,C/C(=N\OCC(=O)OCCN(C)C)c1ccc(Cl)cc1 [CLOXIMATE],> 320 mg/kg

# Species on record: Canis familiaris
# Experiment: Toxicity in dog assessed as effect on emptying rate of stomach
# Type: organism-based, Canis lupus familiaris
# Details: in vivo
row,SMILES,Activity
1,C/C(=N\OCC(=O)OCCN(C)C)c1ccc(Cl)cc1 [CLOXIMATE],Non-toxic

# System: Rattus norvegicus
# Experiment: Antiinflammatory activity in po dosed rat assessed as inhibition of carrageenan-induced paw edema compound administered 1 hr prior challenge measured 3 hrs post challenge
# Type: functional
# Details: not given
# Summary of the method: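 Rats of 180-220 g received oral doses in a series, in 1% tragacanth vehicle, 1 h before intraplantar injection of 0.05 mL of 1% carrageenan. Paw edema was measured at 3 h. ED50 (mg/kg) was derived graphically from the dose-inhibition curve, with 95% confidence limits by Finney's method for some compounds. Amines were tested as hydrochlorides.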
row,SMILES,ED50
1,C/C(=N\OCCC(=O)O)c1ccc(Cl)cc1,80 mg/kg
2,C/C(=N\OCC(=O)OCC(C)(C)N(C)C)c1ccc(Cl)cc1.Cl,27 mg/kg
3,CC(C)Cc1ccc(C(C)C(=O)O)cc1 (configuration not stated) [IBUPROFEN],25 mg/kg
4,C/C(=C\CC(=O)O)c1ccc(Cl)cc1,70 mg/kg
5,O=C(O)CN/N=C/c1ccc(Cl)cc1,25 mg/kg
6,C/C(=N\OCCCCCC(=O)O)c1ccc(Cl)cc1,92 mg/kg
7,C/C(=N\OCC(N)=O)c1ccc(Cl)cc1,24 mg/kg
8,C/C(=N\OCC(=O)N(C)C)c1ccc(Cl)cc1,120 mg/kg
9,C/C(=N\OCC(=O)OC(C)C)c1ccc(Cl)cc1,50 mg/kg
10,CCOC(=O)CO/N=C(\C)c1ccc(Cl)cc1,32 mg/kg
11,CCCCC1C(=O)N(c2ccccc2)N(c2ccccc2)C1=O [PHENYLBUTAZONE],34 mg/kg
12,OCCO/N=C/c1ccc(Cl)cc1,90 mg/kg
13,C/C(=N\OCC(=O)OCCN1CCN(C)CC1)c1ccc(Cl)cc1.Cl,54 mg/kg
14,O=C(O)CO/N=C/c1ccc(Cl)cc1,45 mg/kg
15,COC(=O)OCCO/N=C(\C)c1ccc(Cl)cc1,33 mg/kg
16,C/C(=N\OCCCC(=O)O)c1ccc(Cl)cc1,58 mg/kg
17,C/C(=N\OCCO)c1ccc(Cl)s1,60 mg/kg
18,C/C(=N\OCC(=O)O)c1ccc(Cl)s1,34 mg/kg
19,C/C(=N\OCC(=O)OCCN1CCOCC1)c1ccc(Cl)cc1.Cl,44 mg/kg
20,C/C(=N\OCC(=O)O)c1ccc(Cl)c(Cl)c1,65 mg/kg
21,C/C(=N\OCC(N)=O)c1ccc(Br)cc1,62 mg/kg
22,C/C(=N\OCC(=O)OCCN(C)C)c1ccc(Cl)c(Cl)c1,80 mg/kg
23,CNC(=O)CO/N=C(\C)c1ccc(Cl)cc1,70 mg/kg

row,SMILES,ED50
1,CNCCOC(=O)CO/N=C(\C)c1ccc(Cl)cc1.Cl,26 mg/kg
2,C/C(=N\OCC(=O)OCCN(C)C)c1ccc(Cl)cc1 [CLOXIMATE],34 mg/kg
3,CCCOC(=O)CO/N=C(\C)c1ccc(Cl)cc1,14 mg/kg
4,C/C(=N\OCC(N)=O)c1ccc(Cl)c(Cl)c1,55 mg/kg
5,COC(=O)CO/N=C(\C)c1ccc(Cl)cc1,24 mg/kg
6,C/C(=N\OCC(=O)O)c1ccc(Cl)cc1Cl,120 mg/kg
7,C/C(=N\OCC(=O)O)c1ccc(F)cc1,85 mg/kg
8,CC(=O)OCCO/N=C(\C)c1ccc(Cl)cc1,43 mg/kg
9,C/C(=N\OCC(=O)OCCCCCCN(C)C)c1ccc(Cl)cc1,66 mg/kg
10,C/C(=N\OC(C)C(=O)O)c1ccc(Cl)cc1 (configuration not stated),55 mg/kg
11,C/C(=N\OCCO)c1ccc(Cl)cc1,29 mg/kg
12,C/C(=N\NCC(=O)O)c1ccc(Cl)cc1,22 mg/kg
13,C/C(=N\OCC(=O)O)c1ccc(Cl)cc1,28 mg/kg
14,C/C(=N\OCCOC(=O)C(C)(C)C)c1ccc(Cl)cc1,38 mg/kg
15,C/C(=N\OCC(=O)O)c1ccc(C(F)(F)F)cc1,120 mg/kg
16,CC(C)Cc1ccc(CC(=O)O)cc1 [IBUFENAC],98 mg/kg
17,C/C(=N\OC(C)(C)C(=O)O)c1ccc(Cl)cc1,42 mg/kg
18,C/C(=N\OCC(=O)OCCNC1CCCCC1)c1ccc(Cl)cc1.Cl,26 mg/kg
19,O=C(O)CO/N=C/c1ccc(Br)cc1,46 mg/kg
20,COC(=O)CO/N=C(\C)c1ccc(Br)cc1,14 mg/kg
21,C/C(=N\OCC(=O)OCCN(C)C)c1ccc(Br)cc1,47 mg/kg
22,C/C(=N\OCC(=O)O)c1ccc(Br)cc1,27 mg/kg

# Species on record: Rattus norvegicus
# Experiment: Toxicity in rat assessed as effect on emptying rate of stomach
# Type: organism-based
# Details: in vivo
row,SMILES,Activity
1,C/C(=N\OCC(=O)OCCN(C)C)c1ccc(Cl)cc1 [CLOXIMATE],Non-toxic

# Species on record: Canis familiaris
# Experiment: Toxicity in dog assessed as effects on gastrointestinal mucosa
# Type: organism-based, Canis lupus familiaris, Intestinal mucosa
# Details: in vivo
row,SMILES,Activity
1,C/C(=N\OCC(=O)OCCN(C)C)c1ccc(Cl)cc1 [CLOXIMATE],Non-toxic

# System: Mus musculus
# Experiment: Neurotoxicity in po dosed mouse
# Type: toxicity, organism-based
# Details: in vivo
# Summary of the method: as §2
row,SMILES,ED50
1,C/C(=N\OCC(=O)OCCN(C)C)c1ccc(Cl)cc1 [CLOXIMATE],> 1000 mg/kg
